Measured values collected from several papers.
Lines come from different studies, so protocols differ.
ABL1 E255K phosphorylated: Tyrosine-protein kinase ABL1, phosphorylated (ABL1, Homo sapiens, UniProt P00519, E255K)
ABL1 M351T phosphorylated: Tyrosine-protein kinase ABL1, phosphorylated (ABL1, Homo sapiens, UniProt P00519, M351T)
ABL1 F317I phosphorylated: Tyrosine-protein kinase ABL1, phosphorylated (ABL1, Homo sapiens, UniProt P00519, F317I)
ABL1 F317L phosphorylated: Tyrosine-protein kinase ABL1, phosphorylated (ABL1, Homo sapiens, UniProt P00519, F317L)
ABL1 F317I non-phosphorylated: Tyrosine-protein kinase ABL1, non-phosphorylated (ABL1, Homo sapiens, UniProt P00519, F317I)
ABL1 non-phosphorylated: Tyrosine-protein kinase ABL1, non-phosphorylated (ABL1, Homo sapiens, UniProt P00519)
ABL1 M351T: Tyrosine-protein kinase ABL1 (ABL1, Homo sapiens, UniProt P00519, M351T)
ABL1 Y253F phosphorylated: Tyrosine-protein kinase ABL1, phosphorylated (ABL1, Homo sapiens, UniProt P00519, Y253F)
ABL1 T315I non-phosphorylated: Tyrosine-protein kinase ABL1, non-phosphorylated (ABL1, Homo sapiens, UniProt P00519, T315I)

| SMILES | target | assay | setting | remaining binding [%] |
| --- | --- | --- | --- | --- |
| O=C(Nc1c[nH]nc1C(=O)NC1CCNCC1)c1cc(F)cc(F)c1 | ABL1 E255K phosphorylated | binding, competition with immobilised ligand | 1 µM | 100 |
| Nc1ncc2c(n1)-c1c([nH]c3ccc(C#CC4CC4)cc13)CCCC2 | ABL1 M351T phosphorylated | binding, competition with immobilised ligand | 1 µM | 95 |
| CN(C)c1nccc(-c2cnn3ncccc23)n1 | Tyrosine-protein kinase ABL1 (ABL1, Homo sapiens, UniProt P00519, Y253F) | binding | 1 µM | 86 |
| O=C(c1ccc(Nc2nccc(-c3cc4ccccc4s3)n2)cc1)N1CCC(N2CCCC2)CC1 | ABL1 F317I phosphorylated | binding, competition with immobilised ligand | 1 µM | 99 |
| CC(C)(O)c1cncc(-c2nc3ccc(F)cc3n2C2CC2)c1 | Tyrosine-protein kinase ABL1, non-phosphorylated (ABL1, Homo sapiens, UniProt P00519, Q252H) | cell-free assay, competition with immobilised ligand | 1 µM | 89 |
| O=C(NCCCN1CCOCC1)c1ccc(Nc2ncc(Cl)c(-c3ccc(Cl)s3)n2)cc1 | Tyrosine-protein kinase ABL1, non-phosphorylated (ABL1, Homo sapiens, UniProt P00519, F317L) | binding, competition with immobilised ligand | 1 µM | 71 |
| COc1ccnn2ncc(-c3ccnc(N(C)C)n3)c12 | Tyrosine-protein kinase ABL1, phosphorylated (ABL1, Homo sapiens, UniProt P00519) | binding | 1 µM | 73 |
| C[C@@H](c1ccc(-n2cnc3c(N)ncnc32)cc1)N1CCc2nn(C)c(Cc3ccccc3)c2C1=O | ABL1 F317I phosphorylated | binding, competition with immobilised ligand | 0.1 µM | 62 |
| COc1cccc(CNC(=O)c2nc3scc(COCc4ccc(C(=O)O)cc4)c3c(=O)[nH]2)c1 | ABL1 F317L phosphorylated | cell-free assay, competition with immobilised ligand | 1 µM | 87.2 |
| CN(c1nccc(-c2cnn3ncccc23)n1)C1CC1 | Tyrosine-protein kinase ABL1 (ABL1, Homo sapiens, UniProt P00519, T315I) | binding | 1 µM | 100 |
| CCN1CCN(Cc2ccc(C(=O)Nc3ccc(C)c(Oc4ccc5c(c4)CC(=O)N5)c3)cc2C(F)(F)F)CC1 | ABL1 F317I non-phosphorylated | binding, competition with immobilised ligand | 1 µM | 1 |
| COc1ncc2cc3ccccc3nc2c1C#N | ABL1 non-phosphorylated | cell-free assay, competition with immobilised ligand | 5 µM | 100 |
| CNC(=O)[C@@H]1CC[C@@H](n2c(-c3ccc4cnccc4c3)nc3ccc(C(=O)NCc4cccc(C(N)=O)c4)cc32)C1 | Tyrosine-protein kinase ABL1, phosphorylated (ABL1, Homo sapiens, UniProt P00519, H396P) | binding, competition with immobilised ligand | 1 µM | 100 |
| O=C(NCCCN1CCOCC1)c1ccc(Nc2nccc(-c3cc4ccccc4s3)n2)cc1 | ABL1 F317I phosphorylated | binding, competition with immobilised ligand | 1 µM | 84 |
| c1cnn2ncc(-c3ccnc(N4CCC45COC5)n3)c2c1 | Tyrosine-protein kinase ABL1 (ABL1, Homo sapiens, UniProt P00519, H396P) | binding | 1 µM | 66 |
| O=C(O)[C@H]1[C@H](Cn2nnc3ccccc3c2=O)CC[C@@H]1C(=O)c1ccc(OCCC2CCOCC2)cc1 | ABL1 non-phosphorylated | cell-free assay, competition with immobilised ligand | 1 µM | 80 |

| SMILES | target | assay | setting | remaining binding [%] |
| --- | --- | --- | --- | --- |
| N[C@H]1CCN(c2nccc(-c3cnn4ncccc34)n2)C1 | ABL1 non-phosphorylated | binding | 1 µM | 91 |
| Cn1nc(C(F)(F)F)cc1-c1cnc(N2CCc3cc(S(=O)(=O)Nc4c(F)cc(Cl)cc4F)cc(N4CCCC4=O)c32)nc1 | Tyrosine-protein kinase ABL1, phosphorylated (ABL1, Homo sapiens, UniProt P00519, T315I) | cell-free assay, competition with immobilised ligand | 1 µM | 82 |
| O=C(c1ccc(Nc2ncc(Cl)c(-c3cc4ccccc4s3)n2)cc1)N1CCC(N2CCCC2)CC1 | ABL1 F317I phosphorylated | binding, competition with immobilised ligand | 1 µM | 100 |
| CC1CCCN1c1nccc(-c2cnn3ncccc23)n1 (centres unmarked) | ABL1 M351T | binding | 1 µM | 98 |
| O=C(c1ccc(Nc2ncc(Cl)c(-c3ccc(Cl)s3)n2)cc1)N1CCC(N2CCCC2)CC1 | Tyrosine-protein kinase ABL1, non-phosphorylated (ABL1, Homo sapiens, UniProt P00519, H396P) | binding, competition with immobilised ligand | 1 µM | 0.35 |
| c1cncc(-c2cccc(Nc3nccc(NC4CCCCC4)n3)c2)c1 | ABL1 Y253F phosphorylated | binding, competition with immobilised ligand | 10 µM | 12 |
| Cc1cnc(Nc2ccc(C(=O)N3CCC(N4CCCC4)CC3)cc2)nc1-c1cc2ccccc2s1 | ABL1 T315I non-phosphorylated | binding, competition with immobilised ligand | 1 µM | 0.1 |
| C[C@H]1CCN(c2nccc(-c3cnn4ncccc34)n2)C1 | ABL1 M351T | binding | 1 µM | 75 |
| N#CC1(c2ccccn2)CCN(Cc2cc(C(=O)N3CCCC3)c(=O)n3ccccc23)CC1 | ABL1 M351T phosphorylated | cell-free assay, competition with immobilised ligand | 1 µM | 100 |
| O=C(NCC1CCOCC1)c1n[nH]cc1NC(=O)c1c(F)cccc1F | ABL1 T315I non-phosphorylated | binding, competition with immobilised ligand | 1 µM | 90 |
| CC(=O)N1CCC(c2ccc(C(=O)NC3=NCCN3)cc2C(F)(F)F)CC1 | ABL1 F317L phosphorylated | cell-free assay, competition with immobilised ligand | 1 µM | 95 |
| COc1cnc(Nc2cccc(S(N)(=O)=O)c2)nc1N1CCN(c2ccccc2)C(=O)C1 | ABL1 E255K phosphorylated | binding, competition with immobilised ligand | 1 µM | 86 |
| CCOCCn1cc(C(=O)Nc2ccc(-n3nc(-c4cccnc4)cc3C(F)(F)F)cn2)ccc1=O | ABL1 F317L phosphorylated | cell-free assay, competition with immobilised ligand | 1 µM | 79 |
| C=CC(=O)N1CCC(C(=O)NCC(=O)N2CCN(c3nc(-c4cnc(N)nc4C(F)F)nc(N4CCOCC4)n3)CC2)CC1 | ABL1 F317I non-phosphorylated | binding, competition with immobilised ligand | 1 µM | 100 |
| C[C@@H]1CN(c2cc(-c3n[nH]c4ccc(OC5(C)CC5)cc34)ncn2)C[C@H](C)O1 | ABL1 Y253F phosphorylated | cell-free assay, competition with immobilised ligand | 0.1 µM | 66 |
| COc1cnc(Nc2cccc(S(N)(=O)=O)c2)nc1N1CCN(c2ccccc2)CC1 | ABL1 non-phosphorylated | binding, competition with immobilised ligand | 1 µM | 70 |
